Here are results for eight compounds from ChEMBL document CHEMBL1155265, “Design, synthesis and in vitro antibacterial/antifungal evaluation of novel 1-ethyl-6-fluoro-1,4-dihydro-4-oxo-7(1-piperazinyl)quinoline-3-carboxylic acid derivatives” (2009).

Common to all, as to assay type: functional
For assay [1], the system named is Xanthomonas oryzae. Description: Antibacterial activity against Xanthomonas oryzae at 50 mg/L after 24 hrs by agar well diffusion method. To be noted: read-out: DIZ.
Assay [2] has as its system Rhizoctonia solani. Description: Antifungal activity against Rhizoctonia solani at 200 mg/L by plate growth rate method. Conditions: read-out: GI. The procedure, abridged: (§1)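 Compound dissolved in DMSO and mixed into molten PDA at 45 °C at 200 mg/L, then plates allowed to set. A 5 mm mycelial agar disc was placed at the centre. Plates were incubated at 28 °C in the dark until the untreated control covered the plate. Colony diameters were measured and growth inhibition calculated by Abbott's formula. Each compound was tested three times.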

Assay [3] concerns Ralstonia solanacearum. In words: Antibacterial activity against Ralstonia solanacearum at 50 mg/L after 24 hrs by agar well diffusion method. To be noted: read-out: DIZ. In general terms: Agar diffusion results depend on both activity and mobility in agar.
The subject of assay [4] is Fusarium graminearum. In words: Antifungal activity against Gibberella zeae at 200 mg/L by plate growth rate method. Conditions: read-out: GI. The procedure, abridged:
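Plate growth rate method: compound dissolved in DMSO, mixed into sterile PDA at 45 °C to 200 mg/L, plates poured. A 5 mm mycelium agar disc placed centrally; incubated at 28 °C in the dark until the untreated control covered the plate. Colony diameters measured; growth inhibition computed by Abbott's formula. Each compound tested three times.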

The subject of assay [5] is Erwinia. In words: Antibacterial activity against Erwinia aroideae at 50 mg/L after 24 hrs by agar well diffusion method. To be noted: read-out: DIZ. The method, boiled down:
(§2)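 Bacteria plated as 0.8 mL of 24-h-old inoculum mixed into 60 mL sterile molten agar cooled to 45 °C, poured into three dishes. Wells bored with centres at least 24 mm apart. Test sample at 50 mg/L in DMSO added to wells. DMSO served as negative control and agricultural streptomycin sulfate as positive control. Read-out was inhibition zone diameter (mm).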

Assay [6] relates to Bacillus subtilis. Description: Antibacterial activity against Bacillus subtilis at 50 mg/L after 24 hrs by agar well diffusion method. Conditions: read-out: DIZ. The procedure, abridged: as §2
Assay [7] has as its system Cytospora mali. In words: Antifungal activity against Valsa mali at 200 mg/L by plate growth rate method. To be noted: read-out: GI. The method, boiled down:
as §1

Assay [8] has as its system Xanthomonas axonopodis. In words: Antibacterial activity against Xanthomonas axonopodis at 50 mg/L after 24 hrs by agar well diffusion method. Conditions: read-out: DIZ. The procedure, abridged:
as §2

Regarding `CCn1cc(C(=O)O)c(=O)c2cc(F)c(N3CCN(C(=O)COc4ccc(OC)cc4)CC3)cc21`, the zone of inhibition at 50 µg/mL in assay [1] was 14.5 mm; in assay [3], 6.31 mm; in assay [5], 15.2 mm; in assay [6], 17.6 mm; in assay [8], 12.5 mm. Further, the results for the inhibition of growth at 200 µg/mL in assay [2], in assay [4] and in assay [7] were 60%, 17% and 10%, respectively.
In the case of `CCn1cc(C(=O)O)c(=O)c2cc(F)c(N3CCN(C(=O)c4oc5ccccc5c4C)CC3)cc21`, the zone of inhibition at 50 µg/mL in assay [1] is 5.44 mm; in assay [3] it was 3.56 mm; in assay [5], 5.94 mm; in assay [6], 6.99 mm; in assay [8] it was 5.24 mm. The inhibition of growth at 200 µg/mL in assay [2] came out at 65%; in assay [4], 45%; in assay [7] it was 33%.
As for `CCn1cc(C(=O)O)c(=O)c2cc(F)c(N3CCN(C(=O)COc4ccccc4Cl)CC3)cc21`, the zone of inhibition at 50 µg/mL came out at 17.2 mm in assay [1]; 4.67 mm in assay [3]; 11.8 mm in assay [5]; 14.2 mm in assay [6]; 10.4 mm in assay [8]. Besides, the inhibition of growth at 200 µg/mL in assay [2] is 3%; in assay [4], 10%; in assay [7], 12%.
Regarding `CCn1cc(C(=O)O)c(=O)c2cc(F)c(N3CCN(C(=O)c4cc5ccccc5o4)CC3)cc21`, the zone of inhibition at 50 µg/mL in assay [1] was determined as 8.35 mm; in assay [3], 8.56 mm; in assay [5], 11 mm; in assay [6], 11.2 mm; in assay [8] it was 8.66 mm. Moreover, the inhibition of growth at 200 µg/mL was 17% in assay [2], 7% in assay [4] and 9% in assay [7].
In the case of `CCn1cc(C(=O)O)c(=O)c2cc(F)c(N3CCN(C(=O)COc4ccc(Br)cc4)CC3)cc21`, the zone of inhibition at 50 µg/mL in assay [1] was found to be 8.02 mm; in assay [3], 7.47 mm; in assay [5] it was 8.94 mm; in assay [6], 12.7 mm; in assay [8], 10.7 mm. The inhibition of growth at 200 µg/mL in assay [2] came out at 49%; in assay [4], 6%; in assay [7] it was 9%.
For the compound `CCn1cc(C(=O)O)c(=O)c2cc(F)c(N3CCN(C(=O)COc4ccccc4C)CC3)cc21`, the zone of inhibition at 50 µg/mL was found to be 14.2 mm in assay [1]; 6.22 mm in assay [3]; 13.4 mm in assay [5]; 15.3 mm in assay [6]; 10.7 mm in assay [8]. For the same compound, the figures for the inhibition of growth at 200 µg/mL in assay [2], in assay [4] and in assay [7] were 34%, 20% and 19%, respectively.
Turning to `CCn1cc(C(=O)O)c(=O)c2cc(F)c(N3CCN(C(=O)c4cc(C)oc4C)CC3)cc21`, the zone of inhibition at 50 µg/mL stood at 18.1 mm in assay [1]; 8.39 mm in assay [3]; 11.7 mm in assay [5]; 15.7 mm in assay [6]; 11.7 mm in assay [8]. The inhibition of growth at 200 µg/mL was 16% in assay [2], 25% in assay [4] and 29% in assay [7].
Take `CCn1cc(C(=O)O)c(=O)c2cc(F)c(N3CCN(C(=O)c4ccccc4O)CC3)cc21`: the zone of inhibition at 50 µg/mL in assay [1] was 16.7 mm; in assay [3] it was 2.06 mm; in assay [5] it was 16.5 mm; in assay [6] it was 22.7 mm; in assay [8], 14.4 mm. Besides, the inhibition of growth at 200 µg/mL in assay [2] was found to be 0%; in assay [4], 15%; in assay [7], 17%.
